Laboratory results from ChEMBL document CHEMBL1949525, “Boranophosphate isoster controls P2Y-receptor subtype selectivity and metabolic stability of dinucleoside polyphosphate analogues” (J Med Chem, 2012).
Calls of active or inactive are those of the source. No cut-off for these calls is given here.

Tests used:
[1] = molecular target: P2Y purinoceptor 6 (Rattus norvegicus) (UniProt Q63371); experiment: Antagonist activity at rat P2Y purinoceptor 6 expressed in human 1321N1 cells assessed as inhibition of UDP-induced increase in intracellular calcium concentration by spectrofluorimetry; assay type: functional, cell-based
Chain of P2Y purinoceptor 6 (Rattus norvegicus) (Q63371 whole entry): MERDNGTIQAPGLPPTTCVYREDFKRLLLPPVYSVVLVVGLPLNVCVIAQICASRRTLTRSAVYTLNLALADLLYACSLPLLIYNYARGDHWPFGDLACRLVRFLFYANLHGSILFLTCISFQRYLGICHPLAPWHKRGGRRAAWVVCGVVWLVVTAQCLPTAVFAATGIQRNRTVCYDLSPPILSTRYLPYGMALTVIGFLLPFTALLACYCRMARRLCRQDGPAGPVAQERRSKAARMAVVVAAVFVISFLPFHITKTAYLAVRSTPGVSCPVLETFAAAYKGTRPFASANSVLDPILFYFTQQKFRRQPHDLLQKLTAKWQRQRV
Summary of the method: (§1)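 Fura-2-loaded 1321N1 transfectants (turkey P2Y1, human P2Y2/P2Y4, rat P2Y6) in Hepes-buffered saline, pH 7.4, at 37 °C. Analogues were tested against equimolar reference agonist: 2-MeS-ADP for P2Y1, UTP for P2Y2/4, UDP for P2Y6. Blockade of the [Ca2+]i rise was followed by dual-excitation spectrofluorometry.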

[2] = molecular target: T1, P2Y purinoceptor 2 (Homo sapiens, UniProt P41231); experiment: Antagonist activity at human P2Y purinoceptor 2 expressed in human 1321N1 cells assessed as inhibition of UTP-induced increase in intracellular calcium concentration by spectrofluorimetry; assay type: functional, cell-based; summary of the method: as §1
T1 sequence (P41231 whole entry): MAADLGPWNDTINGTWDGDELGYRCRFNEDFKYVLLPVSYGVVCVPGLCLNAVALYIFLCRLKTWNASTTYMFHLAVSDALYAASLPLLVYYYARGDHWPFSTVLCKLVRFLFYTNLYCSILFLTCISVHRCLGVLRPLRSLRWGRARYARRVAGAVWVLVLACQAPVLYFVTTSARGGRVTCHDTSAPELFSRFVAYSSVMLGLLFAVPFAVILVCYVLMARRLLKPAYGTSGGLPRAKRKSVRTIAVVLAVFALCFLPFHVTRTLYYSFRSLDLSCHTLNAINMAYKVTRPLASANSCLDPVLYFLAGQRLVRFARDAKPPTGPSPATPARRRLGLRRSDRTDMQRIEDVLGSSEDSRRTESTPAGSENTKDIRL

[3] = molecular target: P2Y purinoceptor 1 (Meleagris gallopavo) (UniProt P49652); experiment: Antagonist activity at turkey P2Y purinoceptor 1 expressed in human 1321N1 cells assessed as inhibition of 2-Sme-ADP-induced increase in intracellular calcium concentration by spectrofluorimetry; assay type: functional, cell-based; summary of the method: as §1
Chain of P2Y purinoceptor 1 (Meleagris gallopavo) (P49652 whole entry): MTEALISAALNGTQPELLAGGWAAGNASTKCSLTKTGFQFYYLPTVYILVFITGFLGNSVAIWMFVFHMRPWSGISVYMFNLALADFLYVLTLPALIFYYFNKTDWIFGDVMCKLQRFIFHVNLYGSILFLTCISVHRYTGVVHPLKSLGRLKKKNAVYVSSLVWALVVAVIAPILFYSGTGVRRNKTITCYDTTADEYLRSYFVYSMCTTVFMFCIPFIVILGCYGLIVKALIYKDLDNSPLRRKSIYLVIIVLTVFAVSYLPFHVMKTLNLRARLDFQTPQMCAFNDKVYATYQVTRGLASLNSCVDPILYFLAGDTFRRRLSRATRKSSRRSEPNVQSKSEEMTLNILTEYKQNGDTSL

[4] = molecular target: T2, P2Y purinoceptor 4 (Homo sapiens, UniProt P51582); experiment: Antagonist activity at human P2Y purinoceptor 4 expressed in human 1321N1 cells assessed as inhibition of UTP-induced increase in intracellular calcium concentration by spectrofluorimetry; assay type: functional, cell-based; summary of the method: as §1
T2 sequence (P51582 whole entry): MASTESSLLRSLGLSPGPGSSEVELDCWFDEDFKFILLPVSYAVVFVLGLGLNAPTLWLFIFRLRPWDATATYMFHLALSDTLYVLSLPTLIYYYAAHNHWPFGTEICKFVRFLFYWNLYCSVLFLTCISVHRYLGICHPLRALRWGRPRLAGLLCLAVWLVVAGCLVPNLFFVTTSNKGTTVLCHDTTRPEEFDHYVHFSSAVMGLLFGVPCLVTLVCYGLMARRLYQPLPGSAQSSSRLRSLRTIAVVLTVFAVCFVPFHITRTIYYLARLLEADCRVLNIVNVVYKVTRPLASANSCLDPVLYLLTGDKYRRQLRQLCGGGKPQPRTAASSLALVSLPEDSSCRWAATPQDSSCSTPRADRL

[5] = molecular target: T1, P2Y purinoceptor 2; experiment: Agonist activity at human P2Y purinoceptor 2 expressed in human 1321N1 cells assessed as increase in intracellular calcium concentration by spectrofluorimetry; assay type: functional, cell-based
[6] = Stability of the compound assessed as human e-NPP1-mediated hydrolysis at pH 8.5 after 20 mins by HPLC analysis; assay type: ADME; conditions: buffer, pH 8.5, 20 min; for Drug degradation: 20 min
Summary of the method: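 Human NPP1 preparation preincubated 3 min at 37 °C in 1 mM CaCl2, 200 mM NaCl, 10 mM KCl, 100 mM Tris, pH 8.5. Started with 0.2 mM dinucleotide solution (added volume) and stopped after 20 min in ice-cold perchloric acid. Neutralised with KOH, then NMP formation followed by HPLC. Percent substrate hydrolysed is the mean of two experiments run in triplicate.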

[7] = molecular target: P2Y purinoceptor 6 (Rattus norvegicus, UniProt Q63371); experiment: Agonist activity at rat P2Y purinoceptor 6 expressed in human 1321N1 cells assessed as increase in intracellular calcium concentration by spectrofluorimetry; assay type: functional, cell-based
Chain of P2Y purinoceptor 6 (Q63371 whole entry): as the sequence (Q63371 whole entry) above
Summary of the method: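 1321N1 astrocytoma cells lacking endogenous P2Y receptors, stably transfected with turkey P2Y1, human P2Y2, human P2Y4 or rat P2Y6, grown in DMEM with 5% FBS, penicillin/streptomycin and 500 µg/mL G-418. Fura-2-loaded cell suspensions were exposed at 37 °C in 10 mM Hepes-buffered saline, pH 7.4, with 1 mM CaCl2 and 1 mM MgCl2. Peak [Ca2+]i rise by dual-excitation spectrofluorometry across concentrations; EC50 from curve fits; three experiments on separate days per subtype.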

[8] = molecular target: P2Y purinoceptor 1 (Meleagris gallopavo, UniProt P49652); experiment: Agonist activity at turkey P2Y purinoceptor 1 expressed in human 1321N1 cells assessed as increase in intracellular calcium concentration by spectrofluorimetry; assay type: functional, cell-based
Chain of P2Y purinoceptor 1 (P49652 whole entry): as the sequence (P49652 whole entry) above

[9] = molecular target: T2, P2Y purinoceptor 4; experiment: Agonist activity at human P2Y purinoceptor 4 expressed in human 1321N1 cells assessed as increase in intracellular calcium concentration by spectrofluorimetry; assay type: functional, cell-based
Summary of the method: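 1321N1 astrocytoma cells (no endogenous P2Y receptors) stably expressing hP2Y4, grown in DMEM with 5% FBS, penicillin/streptomycin and 500 μg/mL G-418. Fura-2-loaded cell suspensions; compounds applied at various concentrations, 37 °C, 10 mM Hepes-buffered saline pH 7.4 with 1 mM CaCl2/MgCl2. Peak [Ca2+]i rise by dual-excitation fluorometry gives EC50; UTP reference agonist; three experiments on separate days.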

Activity [1]	Activity [2]	Activity [3]	Activity [4]	Drug degradation [6] [%]	EC50 ([7]; read-out: EC50) [µM]	EC50 ([8]; read-out: EC50) [µM]	SMILES	further results
inactive	inactive	inactive	inactive	–	–	–	BP(=O)(OC[C@H]1O[C@@H](n2cnc3c(N)ncnc32)[C@H](O)[C@@H]1O)OP(=O)(O)OP(=O)(O)OC[C@H]1O[C@@H](n2cnc3c(N)ncnc32)[C@H](O)[C@@H]1O.CCCCN(CCCC)CCCC.CCCCN(CCCC)CCCC.CCCCN(CCCC)CCCC (stereo in doubt; 10A) [listing 1 of 2 here]	–
–	–	–	–	2.1	1.92	6.9	BP(=O)(OP(=O)(O)OC[C@H]1O[C@@H](n2cnc3c(N)ncnc32)[C@H](O)[C@@H]1O)OP(=O)(O)OP(=O)(O)OC[C@H]1O[C@@H](n2ccc(=O)[nH]c2=O)[C@H](O)[C@@H]1O.CCCCN(CCCC)CCCC.CCCCN(CCCC)CCCC.CCCCN(CCCC)CCCC.CCCCN(CCCC)CCCC (stereo in doubt; 8B) [listing 1 of 2 here]	EC50 ([5]; read-out: EC50): 64.2 µM
–	–	–	–	11.3	3.9	–	BP(=O)(OC[C@H]1O[C@@H](n2ccc(=O)[nH]c2=O)[C@H](O)[C@@H]1O)OP(=O)(O)OP(=O)(O)OP(=O)(O)OC[C@H]1O[C@@H](n2ccc(=O)[nH]c2=O)[C@H](O)[C@@H]1O.CCCCN(CCCC)CCCC.CCCCN(CCCC)CCCC.CCCCN(CCCC)CCCC.CCCCN(CCCC)CCCC (stereo in doubt; 13B)	EC50 ([5]; read-out: EC50): 24.6 µM; EC50 ([9]; read-out: EC50): 16.8 µM
–	–	–	–	6	0.3	–	BP(=O)(OC[C@H]1O[C@@H](n2ccc(=O)[nH]c2=O)[C@H](O)[C@@H]1O)OP(=O)(O)OP(=O)(O)OC[C@H]1O[C@@H](n2ccc(=O)[nH]c2=O)[C@H](O)[C@@H]1O.CCCCN(CCCC)CCCC.CCCCN(CCCC)CCCC.CCCCN(CCCC)CCCC (stereo in doubt; 11B)	–
–	–	–	–	3.5	36.1	–	BP(=O)(OC[C@H]1O[C@@H](n2ccc(=O)[nH]c2=O)[C@H](O)[C@@H]1O)OP(=O)(O)OP(=O)(O)OP(=O)(O)OC[C@H]1O[C@@H](n2ccc(=O)[nH]c2=O)[C@H](O)[C@@H]1O.CCCCN(CCCC)CCCC.CCCCN(CCCC)CCCC.CCCCN(CCCC)CCCC.CCCCN(CCCC)CCCC (stereo in doubt; 13A)	EC50 ([9]; read-out: EC50): 9.4 µM; EC50 ([8]; 1321-n1): Not Active
–	–	–	–	0	0.72	4.4	BP(=O)(OC[C@H]1O[C@@H](n2ccc(=O)[nH]c2=O)[C@H](O)[C@@H]1O)OP(=O)(O)OP(=O)(O)OC[C@H]1O[C@@H](n2ccc(=O)[nH]c2=O)[C@H](O)[C@@H]1O.CCCCN(CCCC)CCCC.CCCCN(CCCC)CCCC.CCCCN(CCCC)CCCC (stereo in doubt; 11A) [listing 1 of 2 here]	EC50 ([5]; 1321-n1): Not Active; EC50 ([9]; 1321-n1): Not Active
–	–	–	–	4.4	–	0.8	BP(=O)(OC[C@H]1O[C@@H](n2cnc3c(N)ncnc32)[C@H](O)[C@@H]1O)OP(=O)(O)OP(=O)(O)OC[C@H]1O[C@@H](n2cnc3c(N)ncnc32)[C@H](O)[C@@H]1O.CCCCN(CCCC)CCCC.CCCCN(CCCC)CCCC.CCCCN(CCCC)CCCC (stereo in doubt; 10B) [listing 1 of 2 here]	–
–	–	–	–	3.3	11.7	0.81	BP(=O)(OP(=O)(O)OC[C@H]1O[C@@H](n2ccc(=O)[nH]c2=O)[C@H](O)[C@@H]1O)OP(=O)(O)OP(=O)(O)OC[C@H]1O[C@@H](n2cnc3c(N)ncnc32)[C@H](O)[C@@H]1O.CCCCN(CCCC)CCCC.CCCCN(CCCC)CCCC.CCCCN(CCCC)CCCC.CCCCN(CCCC)CCCC (stereo in doubt; 9B) [listing 1 of 2 here]	EC50 ([5]; 1321-n1): Not Active
–	–	–	–	0	–	0.76	BP(=O)(OC[C@H]1O[C@@H](n2cnc3c(N)ncnc32)[C@H](O)[C@@H]1O)OP(=O)(O)OP(=O)(O)OC[C@H]1O[C@@H](n2cnc3c(N)ncnc32)[C@H](O)[C@@H]1O.CCCCN(CCCC)CCCC.CCCCN(CCCC)CCCC.CCCCN(CCCC)CCCC (stereo in doubt; 10A) [listing 2 of 2 here]	EC50 ([5]; 1321-n1): Not Active; EC50 ([9]; 1321-n1): Not Active; EC50 ([7]; 1321-n1): Not Active
inactive	inactive	inactive	inactive	–	–	–	BP(=O)(OC[C@H]1O[C@@H](n2cnc3c(N)ncnc32)[C@H](O)[C@@H]1O)OP(=O)(O)OP(=O)(O)OC[C@H]1O[C@@H](n2cnc3c(N)ncnc32)[C@H](O)[C@@H]1O.CCCCN(CCCC)CCCC.CCCCN(CCCC)CCCC.CCCCN(CCCC)CCCC (stereo in doubt; 10B) [listing 2 of 2 here]	–
inactive	inactive	inactive	inactive	–	–	–	BP(=O)(OC[C@H]1O[C@@H](n2ccc(=O)[nH]c2=O)[C@H](O)[C@@H]1O)OP(=O)(O)OP(=O)(O)OC[C@H]1O[C@@H](n2ccc(=O)[nH]c2=O)[C@H](O)[C@@H]1O.CCCCN(CCCC)CCCC.CCCCN(CCCC)CCCC.CCCCN(CCCC)CCCC (stereo in doubt; 11A) [listing 2 of 2 here]	–
–	–	–	–	2.1	–	4.3	BP(=O)(OP(=O)(O)OC[C@H]1O[C@@H](n2cnc3c(N)ncnc32)[C@H](O)[C@@H]1O)OP(=O)(O)OP(=O)(O)OC[C@H]1O[C@@H](n2cnc3c(N)ncnc32)[C@H](O)[C@@H]1O.CCCCN(CCCC)CCCC.CCCCN(CCCC)CCCC.CCCCN(CCCC)CCCC.CCCCN(CCCC)CCCC (stereo in doubt; 6B)	–
–	–	–	–	3.5	0.98	–	BP(=O)(OP(=O)(O)OC[C@H]1O[C@@H](n2ccc(=O)[nH]c2=O)[C@H](O)[C@@H]1O)OP(=O)(O)OP(=O)(O)OC[C@H]1O[C@@H](n2ccc(=O)[nH]c2=O)[C@H](O)[C@@H]1O.CCCCN(CCCC)CCCC.CCCCN(CCCC)CCCC.CCCCN(CCCC)CCCC.CCCCN(CCCC)CCCC (stereo in doubt; 7B)	EC50 ([5]; 1321-n1): Not Active
–	–	–	–	17	–	6.9	BP(=O)(OC[C@H]1O[C@@H](n2cnc3c(N)ncnc32)[C@H](O)[C@@H]1O)OP(=O)(O)OP(=O)(O)OP(=O)(O)OC[C@H]1O[C@@H](n2cnc3c(N)ncnc32)[C@H](O)[C@@H]1O.CCCCN(CCCC)CCCC.CCCCN(CCCC)CCCC.CCCCN(CCCC)CCCC.CCCCN(CCCC)CCCC (stereo in doubt; 12B) [listing 1 of 2 here]	EC50 ([5]; read-out: EC50): 64.2 µM
inactive	inactive	inactive	inactive	–	–	–	BP(=O)(OP(=O)(O)OC[C@H]1O[C@@H](n2cnc3c(N)ncnc32)[C@H](O)[C@@H]1O)OP(=O)(O)OP(=O)(O)OC[C@H]1O[C@@H](n2ccc(=O)[nH]c2=O)[C@H](O)[C@@H]1O.CCCCN(CCCC)CCCC.CCCCN(CCCC)CCCC.CCCCN(CCCC)CCCC.CCCCN(CCCC)CCCC (stereo in doubt; 8B) [listing 2 of 2 here]	–
inactive	inactive	inactive	inactive	–	–	–	BP(=O)(OP(=O)(O)OC[C@H]1O[C@@H](n2ccc(=O)[nH]c2=O)[C@H](O)[C@@H]1O)OP(=O)(O)OP(=O)(O)OC[C@H]1O[C@@H](n2cnc3c(N)ncnc32)[C@H](O)[C@@H]1O.CCCCN(CCCC)CCCC.CCCCN(CCCC)CCCC.CCCCN(CCCC)CCCC.CCCCN(CCCC)CCCC (stereo in doubt; 9B) [listing 2 of 2 here]	–
inactive	inactive	inactive	inactive	–	–	–	BP(=O)(OC[C@H]1O[C@@H](n2cnc3c(N)ncnc32)[C@H](O)[C@@H]1O)OP(=O)(O)OP(=O)(O)OP(=O)(O)OC[C@H]1O[C@@H](n2cnc3c(N)ncnc32)[C@H](O)[C@@H]1O.CCCCN(CCCC)CCCC.CCCCN(CCCC)CCCC.CCCCN(CCCC)CCCC.CCCCN(CCCC)CCCC (stereo in doubt; 12B) [listing 2 of 2 here]	–
–	–	–	–	–	–	–	Nc1ncnc2c1ncn2[C@@H]1O[C@H](COP(=O)(O)OP(=O)(O)OP(=O)(O)OP(=O)(O)OP(=O)(O)OC[C@H]2O[C@@H](n3cnc4c(N)ncnc43)[C@H](O)[C@@H]2O)[C@@H](O)[C@H]1O	Stability [6]: Unstable
inactive	inactive	inactive	inactive	–	–	–	BP(=O)(OC[C@H]1O[C@@H](n2cnc3c(N)ncnc32)[C@H](O)[C@@H]1O)OP(=O)(O)OP(=O)(O)OP(=O)(O)OC[C@H]1O[C@@H](n2cnc3c(N)ncnc32)[C@H](O)[C@@H]1O.CCCCN(CCCC)CCCC.CCCCN(CCCC)CCCC.CCCCN(CCCC)CCCC.CCCCN(CCCC)CCCC (stereo in doubt; 12A)	–
